For 23 compounds, IC50 results are on record in ChEMBL document CHEMBL1134591, “N-Aryl sulfonyl homocysteine hydroxamate inhibitors of matrix metalloproteinases: further probing of the S(1), S(1)', and S(2)' pockets” (J Med Chem, 2001).

Assay [1] has as its target Matrix metalloproteinase-9 (Homo sapiens, UniProt P14780). The assay can be described thus: In vitro inhibition of human matrix metalloprotease-9. A digest of the protocol:
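APMA-activated enzyme, fluorogenic quenched peptide substrate Dnp-Pro-Cha-Gly-Cys(Me)-His-Ala-Lys(Nma)-NH₂, cleaved between Gly and Cys; inhibition read as substrate cleavage, reported as IC50 (nM).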

For assay [2], the target named is T1, Interstitial collagenase (Homo sapiens, UniProt P03956).
T1 sequence (P03956 whole entry): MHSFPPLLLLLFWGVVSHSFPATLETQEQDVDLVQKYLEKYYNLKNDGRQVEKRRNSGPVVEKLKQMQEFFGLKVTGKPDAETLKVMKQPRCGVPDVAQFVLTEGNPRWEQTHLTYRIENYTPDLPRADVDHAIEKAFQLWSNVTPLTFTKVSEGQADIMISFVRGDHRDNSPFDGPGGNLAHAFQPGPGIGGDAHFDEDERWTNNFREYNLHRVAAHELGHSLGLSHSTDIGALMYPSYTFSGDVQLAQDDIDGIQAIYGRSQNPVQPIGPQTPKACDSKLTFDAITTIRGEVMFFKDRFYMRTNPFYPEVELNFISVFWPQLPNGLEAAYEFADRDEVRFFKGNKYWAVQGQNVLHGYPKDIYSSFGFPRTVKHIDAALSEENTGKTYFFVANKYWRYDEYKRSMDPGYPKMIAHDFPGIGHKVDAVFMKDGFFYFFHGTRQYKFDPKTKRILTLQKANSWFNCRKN
The assay can be described thus: In vitro inhibition of human matrix metalloprotease-1.

Assay [3] concerns the target Collagenase 3 (Homo sapiens, UniProt P45452). The assay can be described thus: In vitro inhibition of human matrix metalloprotease-13.
Assay [4] has as its target Stromelysin-1 (Homo sapiens, UniProt P08254). The assay can be described thus: In vitro inhibitory activity against matrix metalloprotease-3. Summed up:
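MMP-3 activated with APMA (4-aminophenylmercuric acetate); cleavage of quenched fluorogenic substrate (7-methoxycoumarin-4-yl)-Arg-Pro-Lys-Pro-Tyr-Ala-Nva-Trp-Met-Lys(Dnp)-NH₂ at the Ala–Nva bond monitored; IC50 (nM) derived.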

Assay [5] concerns the target 72 kDa type IV collagenase (Homo sapiens, UniProt P08253). As to the kind of experiment: In vitro inhibition of human matrix metalloprotease-2.

Stromelysin-1, sequence (P08254 whole entry): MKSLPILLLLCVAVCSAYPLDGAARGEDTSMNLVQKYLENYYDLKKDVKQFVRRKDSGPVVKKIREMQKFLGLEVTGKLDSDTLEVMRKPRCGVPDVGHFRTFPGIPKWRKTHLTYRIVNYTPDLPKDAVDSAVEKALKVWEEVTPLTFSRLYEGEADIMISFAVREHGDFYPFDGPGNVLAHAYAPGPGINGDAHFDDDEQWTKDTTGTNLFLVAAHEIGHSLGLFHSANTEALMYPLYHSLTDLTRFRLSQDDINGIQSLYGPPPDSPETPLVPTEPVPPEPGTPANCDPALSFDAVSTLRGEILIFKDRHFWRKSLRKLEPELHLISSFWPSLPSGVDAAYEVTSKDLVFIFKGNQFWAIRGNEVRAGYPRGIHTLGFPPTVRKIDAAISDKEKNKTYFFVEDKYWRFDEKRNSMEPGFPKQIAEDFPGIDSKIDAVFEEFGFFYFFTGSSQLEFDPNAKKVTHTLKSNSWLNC
72 kDa type IV collagenase, sequence (P08253 whole entry): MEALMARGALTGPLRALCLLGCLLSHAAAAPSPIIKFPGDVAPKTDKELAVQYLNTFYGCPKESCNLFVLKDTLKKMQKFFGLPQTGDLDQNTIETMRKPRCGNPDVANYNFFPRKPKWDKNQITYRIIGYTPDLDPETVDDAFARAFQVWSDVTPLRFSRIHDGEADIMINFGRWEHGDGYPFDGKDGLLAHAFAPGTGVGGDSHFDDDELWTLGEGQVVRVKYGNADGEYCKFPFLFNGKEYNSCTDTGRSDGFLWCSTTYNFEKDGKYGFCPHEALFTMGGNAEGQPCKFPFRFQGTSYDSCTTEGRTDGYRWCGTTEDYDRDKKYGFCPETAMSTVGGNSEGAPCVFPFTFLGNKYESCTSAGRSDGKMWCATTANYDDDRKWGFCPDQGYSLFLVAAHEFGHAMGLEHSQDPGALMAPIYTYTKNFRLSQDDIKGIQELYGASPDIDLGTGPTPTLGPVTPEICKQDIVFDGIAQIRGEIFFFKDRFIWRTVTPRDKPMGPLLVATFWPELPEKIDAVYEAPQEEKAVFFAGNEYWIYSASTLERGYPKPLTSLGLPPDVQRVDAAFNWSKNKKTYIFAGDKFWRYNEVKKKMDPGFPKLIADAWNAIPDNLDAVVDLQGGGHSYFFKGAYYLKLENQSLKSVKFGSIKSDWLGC
Matrix metalloproteinase-9, sequence (P14780 whole entry): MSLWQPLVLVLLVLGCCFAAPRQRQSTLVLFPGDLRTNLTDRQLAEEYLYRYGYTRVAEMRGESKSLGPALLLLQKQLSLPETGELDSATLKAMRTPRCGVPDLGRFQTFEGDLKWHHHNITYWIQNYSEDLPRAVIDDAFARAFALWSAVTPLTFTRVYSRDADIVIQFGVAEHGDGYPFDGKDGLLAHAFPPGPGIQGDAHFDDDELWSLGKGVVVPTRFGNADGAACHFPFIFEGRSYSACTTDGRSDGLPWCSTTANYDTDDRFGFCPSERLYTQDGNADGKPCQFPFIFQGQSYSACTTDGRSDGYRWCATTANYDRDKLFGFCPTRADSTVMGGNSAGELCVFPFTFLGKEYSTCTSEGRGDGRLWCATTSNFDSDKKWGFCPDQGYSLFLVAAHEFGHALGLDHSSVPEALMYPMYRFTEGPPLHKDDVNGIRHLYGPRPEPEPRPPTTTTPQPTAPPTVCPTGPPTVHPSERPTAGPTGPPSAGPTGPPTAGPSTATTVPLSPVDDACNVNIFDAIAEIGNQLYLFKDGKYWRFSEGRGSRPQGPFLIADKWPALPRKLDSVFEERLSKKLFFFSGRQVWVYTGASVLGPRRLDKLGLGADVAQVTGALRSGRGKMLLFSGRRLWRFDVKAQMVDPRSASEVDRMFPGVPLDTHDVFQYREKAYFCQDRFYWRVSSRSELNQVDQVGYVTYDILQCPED

Take `COc1ccc(CNC(=O)CN(C(CCSCc2ccccc2)C(=O)NO)S(=O)(=O)c2ccc(OC)cc2)cc1` (centres undefined): the IC50 (commonly the concentration that inhibits the measured activity by half) came out at 0.2 nM in assay [1]; 19 nM in assay [2]; 0.7 nM in assay [3]; 0.9 nM in assay [4]; 0.7 nM in assay [5].
For the compound `COc1ccc(S(=O)(=O)N(CC(C)C)C(CCSCc2c(F)c(F)c(F)c(F)c2F)C(=O)NO)cc1` (centres undefined), the IC50 is 149 nM in assay [1], 407 nM in assay [3], 705 nM in assay [4] and 1810 nM in assay [5].
In the case of `COc1ccc(S(=O)(=O)N(CC(C)C)C(CCSCc2ccc(-c3ccccc3)cc2)C(=O)NO)cc1` (centres undefined), the IC50 came out at 0.2 nM in assay [1], 20 nM in assay [4] and 30 nM in assay [5].
As to `COc1ccc(S(=O)(=O)N(CC(=O)NC2CCCCC2)C(CCSCc2ccccc2)C(=O)NO)cc1` (centres undefined), the half-maximal inhibitory concentration (IC50) in assay [1] was 0.2 nM; in assay [2] it was 16 nM; in assay [3], 0.8 nM; in assay [4], 1.6 nM; in assay [5] it was 1 nM.
The like results for `COc1ccc(S(=O)(=O)N(CC(=O)NCc2ccccc2)C(CCSCc2ccccc2)C(=O)NO)cc1` (centres undefined) were, in that order, 0.2 nM, 51 nM, 0.5 nM, 1.6 nM and 0.7 nM.
The like results for `COc1ccc(S(=O)(=O)N(CC(C)C)C(CCS(=O)(=O)Cc2ccccc2)C(=O)NO)cc1` (centres undefined) were, in that order, 0.9 nM, 396 nM, 11.8 nM, 10.3 nM and 4.22 nM.
Regarding `COc1ccc(S(=O)(=O)N(CC(C)C)C(CCSCc2ccccc2)C(=O)NO)cc1` (centres undefined), the IC50 in assay [1] is below 0.1 nM; in assay [2], 104 nM; in assay [3] it was 12 nM; in assay [4], 0.7 nM; in assay [5], 0.7 nM.
With `CC(C)CN(C(CCSCc1ccccc1)C(=O)NO)S(=O)(=O)c1ccc(Oc2ccccc2)cc1` (centres undefined), the IC50 is 0.5 nM in assay [1], 3.2 nM in assay [3], 4.2 nM in assay [4] and 1.6 nM in assay [5].
`COc1ccc(S(=O)(=O)N(CC(C)C)C(CCSCc2ccc(OCc3ccccc3)cc2)C(=O)NO)cc1` (centres undefined): the IC50 in assay [1] stood at 8 nM; in assay [4], 29 nM.
On to `CCC(C(=O)NO)N(CC(C)C)S(=O)(=O)c1ccc(OC)cc1` (centres undefined), for which the IC50 in assay [1] was 7 nM; in assay [2], 384 nM; in assay [3], 96 nM; in assay [4], 45 nM; in assay [5], 53 nM.
For `COc1ccc(S(=O)(=O)N(CC(C)C)C(CCSCc2cccc(OC)c2)C(=O)NO)cc1` (centres undefined) the same measures were 3.2 nM, 297 nM, 5.3 nM, 5.7 nM and 3.78 nM.
In the case of `COc1ccc(S(=O)(=O)N(CC(=O)NC(c2ccccn2)c2ccccn2)C(CCSCc2ccccc2)C(=O)NO)cc1` (centres undefined), the IC50 in assay [1] came to 0.2 nM; in assay [2], 39 nM; in assay [3], 0.4 nM; in assay [4] it was 1.1 nM; in assay [5] it was 0.4 nM.
As to `COc1ccc(S(=O)(=O)N(CC(=O)N2CCOCC2)C(CCSCc2ccccc2)C(=O)NO)cc1` (centres undefined), the IC50 turned out to be 29 nM in assay [1]; 532 nM in assay [2]; 23 nM in assay [3]; 195 nM in assay [4]; 16 nM in assay [5].
For `COc1ccc(S(=O)(=O)N(CC(C)C)C(CCSCc2cccnc2)C(=O)NO)cc1` (centres undefined) the same measures were 3 nM, 126 nM, 16.2 nM, 6.2 nM and 6.3 nM.
For `COc1ccc(S(=O)(=O)N(CC(=O)NCc2cccnc2)C(CCSCc2ccccc2)C(=O)NO)cc1` (centres undefined), the IC50 in assay [1] is 0.2 nM; in assay [3] it was 1.1 nM; in assay [4], 2.2 nM; in assay [5], 1.2 nM.
Turning to `CC(C)CN(C(CCSCc1ccccc1)C(=O)NO)S(=O)(=O)c1ccc(Br)cc1` (centres undefined), the IC50 in assay [1] worked out at 4.3 nM; in assay [2], 164 nM; in assay [3], 14 nM; in assay [4], 15.1 nM; in assay [5] it was 16 nM.
With `CC(C)CN(C(CCSCc1ccccc1)C(=O)NO)S(=O)(=O)c1ccc(-c2ccccc2)cc1` (centres undefined), the IC50 in assay [1] was 2.5 nM; in assay [3], 3.8 nM; in assay [4] it was 90 nM; in assay [5], 4.1 nM.
As to `COc1ccc(S(=O)(=O)N(CC(C)C)C(CCSCc2ccsc2)C(=O)NO)cc1` (centres undefined), the IC50 stood at 1 nM in assay [1]; 188 nM in assay [2]; 5.1 nM in assay [3]; 5.4 nM in assay [4]; 3.2 nM in assay [5].
Turning to `COc1ccc(S(=O)(=O)N(CC(=O)NC(C2CCCCC2)C2CCCCC2)C(CCSCc2ccccc2)C(=O)NO)cc1` (centres undefined), the results for the IC50 in assay [1] and in assay [5] were 1.88 nM and 8.82 nM, respectively.
For the compound `COc1ccc(S(=O)(=O)N(CC(=O)NCC2CCCCC2)C(CCSCc2ccccc2)C(=O)NO)cc1` (centres undefined), the results for the IC50 in assay [1] and in assay [5] were 0.01 nM and 0.3 nM, respectively.
Consider `COc1ccc(S(=O)(=O)N(CC(=O)NCc2cc(OC)cc(OC)c2)C(CCSCc2ccccc2)C(=O)NO)cc1` (centres undefined), for which the IC50 amounted to 0.6 nM in assay [1]; 36 nM in assay [2]; 2.3 nM in assay [3]; 4.7 nM in assay [4]; 1.6 nM in assay [5].
Regarding `COc1ccc(S(=O)(=O)N(CC(=O)NC(c2ccccc2)c2ccccc2)C(CCSCc2ccccc2)C(=O)NO)cc1` (centres undefined), the IC50 in assay [1] turned out to be 0.5 nM; in assay [3], 4.5 nM; in assay [4], 3.7 nM; in assay [5], 2.3 nM.
Turning to `COc1ccc(S(=O)(=O)N(CC(=O)NCc2c(OC)cc(OC)cc2OC)C(CCSCc2ccccc2)C(=O)NO)cc1` (centres undefined), the IC50 in assay [1] worked out at 0.3 nM; in assay [2], 49 nM; in assay [3], 1.6 nM; in assay [4], 2.5 nM; in assay [5], 1.2 nM.
